Screening results (PubChem BioAssay)
Compounds with a hit are over-represented: about 3.4% of the library has one in this group of screens.
TMEM16A act – TMEM16A chloride channel activators or potentiators, primary screen, cell-based, HTS. HEK293 TMEM16A/YFP-H148Q/I152L, iodide quench fluorescence; active compounds read low. hit rate 0.3% among 340,000. B-score at 10 µM;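 active = fluorescence-ratio B-score plate-corrected deviation score at least 3 library SD below zero, with starting fluorescence score within 5 deviations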;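 also: channel opened by trigger with iodide after compound preincubation; score built on the fluorescence ratio of max minus min over baseline; more negative score means more quench and so TMEM16A activation or potentiation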
VIM-2 inh – VIM-2 metallo-beta-lactamase inhibitors, primary screen, biochemical, epi-absorbance readout, Pseudomonas aeruginosa enzyme. purified VIM-2, nitrocefin hydrolysis, epi-absorbance fluorescence. inhibition, % at 5.6 µM. hit rate 0.89% among 290,000;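 active = inhibition above the mean of all tested compounds plus 3 SD, cutoff set per screening run, cut at about 7.5% in these data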;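 also: red hydrolysis product quenches plate fluorescence so inhibitors raise well fluorescence; 0% = enzyme with DMSO and 100% = DMSO without enzyme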
TMEM16A inh – TMEM16A chloride channel inhibitors, primary screen, cell-based, HTS; hit rate 1.2% among 310,000; Anoctamin-1 (Mus musculus), Q8BHY3; normalized B-score (activity score, 25-100; higher = stronger inhibition) at 10 µM; HEK293 TMEM16A/YFP iodide influx fluorescence, ionomycin;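 active = ratio plate-corrected score three or more library SD toward inhibition, starting fluorescence score within five deviations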;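 also: score derived from kinetic fluorescence span divided by baseline fluorescence per well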
CHT allo act – CHT positive allosteric modulators, primary screen, cell-based, membrane potential dye, choline EC20. High affinity choline transporter 1 (Homo sapiens), Q9GZV3. CHT-expressing cells; active compounds read high; LV-AA mutant CHT in HEK293 cells. B-score at 10 µM. hit rate 0.49% among 310,000;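 active = initial fluorescence not abnormally high and integrated response B-score, plate-corrected, over 3 SD above library mean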
CHT block – inhibitors of human choline transporter CHT; hit rate 0.86% among 310,000; CHT-expressing cells, membrane potential dye, choline response; active compounds read low; High affinity choline transporter 1 (Homo sapiens), Q9GZV3; B-score at 10 µM;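 active = B-score over 3 SD under the library average, and starting fluorescence ratio not unusually high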;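 also: choline stimulus applied at its EC90 after an EC20 pre-addition; B-score computed on integrated fluorescence ratio after choline addition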
IMP-1 inh – IMP-1 metallo-beta-lactamase inhibitors, primary screen, biochemical, epi-absorbance readout, Pseudomonas aeruginosa enzyme; metallo-beta-lactamase IMP-1 (Pseudomonas aeruginosa); purified IMP-1, nitrocefin hydrolysis, epi-absorbance fluorescence; inhibition, % at 5.6 µM; hit rate 0.45% among 290,000; AID 1556, 2009;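 active = inhibition above the mean plus 3 SD of all compounds in the same screening run, cut at about 4.5% in these data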;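 also: 0% = IMP-1 with DMSO and 100% = DMSO wells lacking enzyme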
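System: Purified recombinant IMP-1 metallo-beta-lactamase enzyme | Measured by: Fluorescence quenching readout, ex 480/em 530 nm | Replication: Singlicate | Incubation: 15 min preincubation plus 25 min reaction at 25 °C | Evaluation: Percent inhibition from optical density relative to buffer-blank wells | Benchmarks: DMSO with and without IMP-1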
CHT block conf – CHT inhibitors, confirmation, cell-based, membrane potential dye, duplicate; hit rate 70% among 2,400; shares compounds with CHT block; CHT-expressing cells, choline membrane potential dye; LV-to-AA substituted CHT, HEK293 cells; CHT activity remaining % of control (active compounds read low), % at 10 µM;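 active = choline transporter activity left, mean of duplicates at 10 µM, below buffer-only control mean minus 3 SD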;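 also: depolarization triggered by choline at its EC90 following an EC20 pre-addition; 0% = hemicholinium-3 full block and 100% = buffer-only control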
HEK293 CHT ctr – membrane potential effects in parental HEK293, counter-screen for CHT inhibitor project, cell-based, membrane potential dye; shares compounds with CHT block; choline response; active = decrease or increase beyond buffer ±3SD; membrane potential ratio readout (active if shifted either direction beyond buffer ±3SD; no single direction) at 10 µM; hit rate 4% among 2,400; AID 493222, 2011;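 also: parental cells lack the transporter so any hit is non-specific; ratio is peak minus trough fluorescence over baseline after EC90 choline challenge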
* hit, by the source's call; i = inactive; · = no result given.

SMILES	TMEM16A act	VIM-2 inh	TMEM16A inh	CHT allo act	CHT block	IMP-1 inh	CHT block conf	HEK293 CHT ctr
O=C(NC(=S)N1CCN(c2ccccn2)CC1)c1ccccc1	i	-3.0	i	i	-8.2*	-0.7	i	i
CCOC(=O)c1c(NC(=O)COC(=O)CCNS(=O)(=O)c2ccccc2)sc(C(=O)NC)c1C	i	·	·	·	·	·	·	·
CC(C)CC(NC(=O)/C(=C/c1ccco1)NC(=O)c1ccc(Br)o1)C(=O)O (configuration not stated)	i	-1.5	i	i	i	-0.7	·	·
CCC(C)NS(=O)(=O)c1ccc(NC(=O)c2ccc([N+](=O)[O-])cc2Cl)cc1 (configuration not stated)	i	-2.1	i	i	-8.86*	-1.8	i	i
CC(C)c1ccc(-c2nc3ccccc3s2)cc1	i	-1.0	i	i	-8.43*	-1.7	i	i
c1ccc(-c2csc(=Nc3cccnc3)n2CC2CCCO2)cc1 (configuration not stated)	i	-4.6	i	i	i	-1.0	·	·
O=C(COC(=O)CNS(=O)(=O)/C=C/c1ccccc1)Nc1cc(S(=O)(=O)N2CCCCC2)ccc1Cl	i	-1.6	i	i	i	-3.5	·	·
CC(=O)N1CC(=O)N(c2ccccc2)C1=O	i	-2.3	i	i	i	-4.9	·	·
CC1Cc2ccccc2N1C(=O)CCS(=O)(=O)c1ccc2c(c1)NC(=O)CS2 (configuration not stated)	i	-1.0	i	i	-4.99*	-3.8	i	i
COc1cc(N)c(Cl)cc1C(=O)OCC(=O)N1CCCCCC1	i	·	·	·	·	·	·	·
COc1ccc(C(=O)C2CCCN(C(=O)C3=CCCC3)C2)c(C)c1 (configuration not stated)	i	-2.9	i	i	-4.96*	-1.7	34.5%*	i
OC1CCCN(c2c3c(nc4cc(-c5cccc(F)c5)nn24)CCCC3)C1 (configuration not stated)	i	-0.4	i	i	-5.23*	-0.6	i	i
Cc1cccc(NC(=O)NCc2ccc3c(c2)OCO3)c1C	i	-1.2	i	i	-5.23*	-1.3	i	i
S=c1[nH]nc(-c2ccccn2)n1/N=C/c1ccco1	i	-0.5	i	i	i	-2.3	·	·
COc1cc(O)c(C(CC(=O)N2CCN(c3ccccc3)CC2)c2ccc(N(C)C)cc2)c(OC)c1 (configuration not stated)	i	·	i	i	-10.5*	·	i	i
COc1cccc(CN(C(=O)c2cccs2)C2CCS(=O)(=O)C2)c1 (configuration not stated)	i	-3.6	i	i	i	-3.3	·	·
CC(C)(C)NCC(O)Cn1cc(C=O)c2ccccc21 (configuration not stated)	i	-2.5	i	i	-5.67*	-1.9	49.6%*	i
COc1ccc(N2CCN(c3nc(NCCO)nc(N4CCOCC4)n3)CC2)cc1	i	-0.1	i	i	-6.07*	1.2	i	i
O=C(CCCCn1cnc2c(=S)nc[nH]c21)Nc1ccc(C(=O)O)c(O)c1	i	·	·	·	·	·	·	·
CCOC(=O)N1CCC(NC(=O)CSCc2cnn(-c3ccccc3)c2-n2cccc2)CC1	i	-1.3	i	i	-7.34*	-2.0	i	i
COc1ccc(/C=C/C(=O)NC2CCCCCCC2)cc1S(=O)(=O)N1CCOCC1	i	-0.8	i	i	-7.56*	-3.5	19.8%*	i
CN(C)S(=O)(=O)c1ccc(/C(O)=C2/C(=O)C(=O)N(CCCN3CCOCC3)C2c2ccncc2)cc1 (configuration not stated)	i	·	i	i	i	·	·	·
COc1ccccc1/C=C1\SC(=O)N(CC(=O)NCCCn2ccnc2)C1=O	i	0.2	i	i	-7.06*	-1.4	68.6%*	i
C=CCNc1ncnc2c1cnn2-c1ccc(C)cc1C	i	-2.2	i	i	i	-2.6	·	·
C/C(=N\N=C(N)N)c1cc(Cl)ccc1Cl	i	-2.4	i	i	i	-3.1	·	·
SMILES	TMEM16A act	VIM-2 inh	TMEM16A inh	CHT allo act	CHT block	IMP-1 inh	CHT block conf	HEK293 CHT ctr
Cc1noc(NS(=O)(=O)c2ccc(NC(=O)COc3ccc(Cl)cc3Cl)cc2)c1C	i	-3.8	i	i	-6.41*	-2.6	38.7%*	i
COc1ccc(CN(C(=O)c2cccs2)C(C(=O)NC2CCCCC2)c2ccc3ncccc3c2)cc1 (configuration not stated)	i	0.6	i	i	-8.1*	-1.3	43.1%*	i
CCn1cc(C(=O)NCCCN2CCCC(C)C2)c(=O)c2cc(S(=O)(=O)N3CCc4ccccc4C3)ccc21 (configuration not stated)	i	0.8	i	i	-15.7*	-0.5	20.3%*	3.61*
O=C(NNc1cc(Br)c(O)c(Br)c1)c1ccccc1	i	-0.9	i	i	-7.37*	-4.2	47.3%*	i
CC(C)CCNC(=S)Nc1ccc([N+](=O)[O-])cc1	i	-1.2	100*	i	-8.68*	-2.4	22.7%*	i
Clc1cccc(CNCCNCc2cccc(Cl)c2)c1	i	-1.1	i	i	-7.01*	-4.5	69.8%*	i
O=c1cc(CN2CCOCC2)c2ccc(O)c(O)c2o1	i	0.1	i	i	i	-3.9	·	·
COC(=O)C1=CN(CC2CCCO2)C=C(C(=O)OC)C1c1cccc(O)c1 (configuration not stated)	i	-0.5	i	i	i	-2.3	·	·
COc1ccc2c(Cl)c(-c3nnc4n3CCCCC4)sc2c1	i	-2.0	i	i	-6.21*	-3.2	i	i
